# Measurements taken from ChEMBL document CHEMBL4368858, “Search for a 5-CT alternative. In vitro and in vivo evaluation of novel pharmacological tools: 3-(1-alkyl-1H-imidazol-5-yl)-1H-indole-5-carboxamides, low-basicity 5-HT7 receptor agonists” (Medchemcomm, 2018).
# Active and inactive are the calls of the source.
# Experiments:
# [1] = molecular target: T1, 5-hydroxytryptamine receptor 6 (Homo sapiens, UniProt P50406); test: Displacement of [3H]LSD from human recombinant 5-HT6 receptor expressed in cell membrane after 1.5 hrs by scintillation counting analysis; format: cell membranes
# Method in brief: (§1)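 Cloned human 5-HT6 receptor stably expressed in HEK-293 cells; displacement of [3H]-LSD.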
# [2] = molecular target: T2, 5-hydroxytryptamine receptor 2A (Homo sapiens, UniProt P28223); test: Displacement of [3H]ketanserin from recombinant human 5-HT2A receptor expressed in cell membrane after 1.5 hrs by scintillation counting analysis; format: cell membranes
# Method in brief: (§2)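 Cloned human 5-HT2A receptor stably expressed in CHO cells; displacement of [3H]-ketanserin.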
# [3] = molecular target: 5-hydroxytryptamine receptor 5A (Homo sapiens, UniProt P47898); test: Displacement of [3H]LSD from human recombinant 5-HT5A receptor expressed in cell membrane after 1.5 hrs by scintillation counting analysis; format: cell membranes
# D(2) dopamine receptor = D(2) dopamine receptor (Homo sapiens, UniProt P14416); test: Displacement of [3H]-raclopride from recombinant human D2LR receptor expressed in HEK293 cells measured after 1 hr by microbeta counting method; format: cell-based
# Method in brief: (§3)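 Radioligand displacement on cloned human receptors stably expressed in HEK-293 cells, except 5-HT2A, which was expressed in CHO cells. Radioligands: [3H]-LSD for 5-HT6, [3H]-5-CT for 5-HT7, [3H]-ketanserin for 5-HT2A, [3H]-raclopride for D2.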
# [4] = molecular target: T1, 5-hydroxytryptamine receptor 6; test: Displacement of [3H]-LSD from recombinant human 5HT6 receptor expressed in HEK293 cells measured after 1 hr by microbeta counting method; format: cell-based; method in brief: as §3
# [5] = molecular target: T2, 5-hydroxytryptamine receptor 2A; test: Displacement of [3H]-ketanserin from recombinant human 5HT2A receptor expressed in CHOK1 cells measured after 1 hr by microbeta counting method; format: cell-based; method in brief: as §3
# [6] = Mutagenicity in Salmonella typhimurium TA100 assessed as revertant colonies at 10 uM by Ames test; format: toxicity; settings: salmonella enterica subsp. enterica serovar typhimurium
# Method in brief: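 Ames microplate fluctuation assay with S. typhimurium TA100 in 384-well format, run in triplicate. Medium control baseline defined as mean revertants in growth medium + 1% DMSO plus one SD. Positive wells counted; a 2-fold increase over baseline flagged as a mutagen alert.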
# [7] = Drug metabolism in rat liver microsomes measured after 120 mins in presence of NADPH generating system by UPLC analysis; format: ADME, Microsome; settings: for metabolised at 2 h: liver microsomes, read-out: Drug metabolism
# Method in brief: (§4)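 Incubation with human, rat or mouse liver microsomes for 120 min at 37 °C with an NADPH regeneration system. Reaction mixtures analysed by UPLC for metabolites and % substrate metabolized.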
# CYP3A4 = CYP3A4 (Homo sapiens, UniProt P08684); test: Inhibition of CYP3A4 (unknown origin) assessed as residual activity at 10 uM using beetle D-luciferin as substrate by CYP450-Glo assay relative to control; format: ADME; settings: CYP3A4 enzyme (unknown origin), probe beetle D-luciferin, read-out: Activity
# Method in brief: (§5)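 Luminescent P450-Glo assays for CYP3A4, CYP2D6 and CYP2C9 run per the kit protocol. Triplicate wells, final concentrations 0.01–25 μM, same across all three isoforms. Activity given as % of control.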
# [8] = Drug metabolism in human liver microsomes measured after 120 mins in presence of NADPH generating system by UPLC analysis; format: ADME, Microsome; settings: for Drug metabolism: microsomes, 2 h; method in brief: as §4
# CYP2D6 = CYP2D6 (Homo sapiens, UniProt P10635); test: Inhibition of CYP2D6 (unknown origin) assessed as residual activity at 10 uM using beetle D-luciferin as substrate by CYP450-Glo assay relative to control; format: ADME; settings: CYP2D6 enzyme (unknown origin), probe beetle D-luciferin, read-out: Activity; method in brief: as §5
# [9] = Drug metabolism in mouse liver microsomes measured after 120 mins in presence of NADPH generating system by UPLC analysis; format: ADME, Microsome; settings: read-out: Drug metabolism; method in brief: as §4
# CYP2C9 = CYP2C9 (Homo sapiens, UniProt P11712); test: Inhibition of CYP2C9 (unknown origin) assessed as residual activity at 25 uM using beetle D-luciferin as substrate by CYP450-Glo assay relative to control; format: ADME; settings: CYP2C9 enzyme (unknown origin), probe beetle D-luciferin, read-out: Activity; method in brief: as §5
# [10] = Permeability of the compound by PAMPA; format: ADME; settings: read-out: permeability
# Method in brief: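 Passive permeability measured on a pre-coated PAMPA plate system. Concentrations were quantified against calibration curves made by capillary electrophoresis with diode-array detection. The permeability coefficient Pe is reported in 10^-6 cm s^-1 as mean ± SD of triplicates.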
# P-glycoprotein (ABCB1) = P-glycoprotein (ABCB1) (Homo sapiens, UniProt P08183); test: Inhibition of recombinant human membrane bound Pgp assessed as basal ATP consumption at 100 uM after 40 mins by Pgp-Glo luminescence assay relative to control; parameters: scale not given: the % may be the effect or the level left; settings: read-out: Activity
# Method in brief: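 Pgp-Glo luminescence assay measuring Pgp ATP consumption. Compounds incubated with Pgp membranes at 100 μM for 40 min at 37 °C in triplicate. Na3VO4 (100 μM) used as reference inhibitor and verapamil (200 μM) as stimulator; basal activity taken as the vanadate-versus-untreated signal difference.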
# [11] = Retention time of the compound in rat liver microsomes in presence of NADPH generating system by UPLC analysis; format: ADME, Microsome
# Method in brief: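 Incubated with rat liver microsomes plus an NADPH regeneration system for 120 min at 37 °C. Reaction mixtures were analysed by UPLC to detect metabolites and their retention times.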
# [12] = molecular target: T3, 5-hydroxytryptamine receptor 1A (Homo sapiens, UniProt P08908); test: Displacement of [3H]-8-OH-DPAT from recombinant human 5HT1A receptor expressed in HEK293 cells measured after 1 hr by microbeta counting method; format: cell-based
# T3 sequence (P08908 whole entry): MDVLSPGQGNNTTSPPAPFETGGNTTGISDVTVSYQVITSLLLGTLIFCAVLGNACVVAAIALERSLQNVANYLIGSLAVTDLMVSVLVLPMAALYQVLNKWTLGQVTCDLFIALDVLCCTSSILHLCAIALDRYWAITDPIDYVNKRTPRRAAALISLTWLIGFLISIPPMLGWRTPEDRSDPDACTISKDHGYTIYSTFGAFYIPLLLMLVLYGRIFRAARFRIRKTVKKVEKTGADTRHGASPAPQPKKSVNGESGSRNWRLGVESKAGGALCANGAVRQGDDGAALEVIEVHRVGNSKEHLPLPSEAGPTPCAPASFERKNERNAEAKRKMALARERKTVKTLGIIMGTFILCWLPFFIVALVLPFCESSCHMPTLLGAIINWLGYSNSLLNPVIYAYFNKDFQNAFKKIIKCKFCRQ
# Method in brief: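 Cloned human 5-HT1A receptor stably expressed in HEK-293 cells; displacement of [3H]-8-OH-DPAT.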
# Homo sapiens = species: Homo sapiens; test: Selectivity ratio of Ki for displacement of [3H]-8-OH-DPAT from recombinant human 5HT1A receptor expressed in HEK293 cell membranes to Ki for displacement of [3H]-5-CT from recombinant human 5HT7b receptor expressed in HEK293 cell membranes
# Cytochrome P450 3A4 = Cytochrome P450 3A4 (Homo sapiens, UniProt P08684); test: Inhibition of CYP3A4 (unknown origin) using beetle D-luciferin as substrate by CYP450-Glo assay; format: ADME
# Cytochrome P450 2D6 = Cytochrome P450 2D6 (Homo sapiens, UniProt P10635); test: Inhibition of CYP2D6 (unknown origin) using beetle D-luciferin as substrate by CYP450-Glo assay; format: ADME
# [13] = molecular target: 5-hydroxytryptamine receptor 7 (Homo sapiens, UniProt P34969); test: Displacement of [3H]-5-CT from recombinant human 5HT7b receptor expressed in HEK293 cells measured after 1 hr by microbeta counting method; format: cell-based; method in brief: as §3
# HEK293 = test: Cytotoxicity against HEK293 cells assessed as reduction in cell viability at 1 uM after 72 hrs by MTS assay relative to control; settings: human, hek293, 72 h
# [14] = molecular target: T2, 5-hydroxytryptamine receptor 2A; test: Displacement of [3H]ketanserin from recombinant human 5-HT2A receptor after 60 mins by scintillation counting analysis; method in brief: as §2
# [15] = molecular target: T1, 5-hydroxytryptamine receptor 6; test: Displacement of [3H]LSD from human recombinant 5-HT6 receptor after 120 mins by scintillation counting analysis; method in brief: as §1
# [16] = molecular target: T3, 5-hydroxytryptamine receptor 1A; test: Displacement of [3H]8-OH-DPAT from recombinant human 5-HT1A receptor after 60 mins by scintillation counting analysis
# Method in brief: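 Radioligand displacement at cloned human 5-HT1A receptor stably expressed in HEK-293 cells, with [3H]-8-OH-DPAT as the radioligand.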
# Mus musculus [17] = test: Reversal of MK-801-induced cognitive impairment in mouse assessed increase in novel object recognition at 1 mg/kg treated for 60 mins followed by MK-801 addition 30 mins prior to testing by novel object recognition test; format: functional, organism-based
# Method in brief: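 Mice adapted to an open field for 10 min. Next day: MK-801 0.3 mg kg-1 i.p. given 30 min before training, with the test compound given 60 min before MK-801. Training (T1) used two identical objects; in the retention trial 1 h later one object was replaced by a novel one. Exploration of each object was scored over 5 min. Means ± SEM.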
# [18] = Toxicity in albino Swiss mouse assessed as effect on body temperature at 1 to 15 mg/kg; format: organism-based; settings: in vivo
# Method in brief: (§6)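 Albino Swiss mice housed singly 24 h before test, dosed 1, 5 or 15 mg kg-1 60 min before test. Rectal temperature read to 0.1 °C at t = 0 (T1) and +15 min (T2) after transfer to a new cage. SIH taken as T2 − T1; T1 compared with vehicle for basal temperature effect. Groups of 8–10; one-way ANOVA with Dunnett's test.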
# [19] = Retention time of the compound in mouse liver microsomes in presence of NADPH generating system by UPLC analysis; format: ADME, Microsome; method in brief: as §4
# [20] = Hepatotoxicity against human HepG2 cells assessed as ATP level at 100 uM after 3 hrs by CellTiter-Glo luminescent cell viability assay relative to control; format: toxicity, cell-based; settings: read-out: Activity
# Method in brief: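 HepG2 cells exposed 3 h at 1, 10 and 100 μM. […] Run in quadruplicate; result given as % of control.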
# Mus musculus [21] = test: Anxiolytic-like activity in albino Swiss mouse assessed as reduction in stress-induced hyperthermia by measuring reduction in body temperature at 15 mg/kg administered 60 mins prior to testing measured for 15 mins; format: functional, organism-based; method in brief: as §6
# Sequence of D(2) dopamine receptor (P14416 whole entry): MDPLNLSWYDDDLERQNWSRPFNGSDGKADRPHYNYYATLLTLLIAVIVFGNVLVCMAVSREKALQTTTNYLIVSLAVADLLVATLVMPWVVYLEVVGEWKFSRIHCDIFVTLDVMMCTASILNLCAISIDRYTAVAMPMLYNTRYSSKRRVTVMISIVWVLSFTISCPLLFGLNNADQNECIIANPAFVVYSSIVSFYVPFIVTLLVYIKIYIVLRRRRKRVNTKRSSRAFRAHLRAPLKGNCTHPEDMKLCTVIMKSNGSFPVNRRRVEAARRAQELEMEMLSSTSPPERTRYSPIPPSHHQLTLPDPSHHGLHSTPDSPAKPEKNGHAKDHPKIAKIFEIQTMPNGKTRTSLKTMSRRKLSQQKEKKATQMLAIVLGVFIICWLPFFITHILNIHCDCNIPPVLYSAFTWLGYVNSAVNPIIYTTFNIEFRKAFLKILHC
# Sequence of CYP3A4 (P08684 whole entry, canonical isoform): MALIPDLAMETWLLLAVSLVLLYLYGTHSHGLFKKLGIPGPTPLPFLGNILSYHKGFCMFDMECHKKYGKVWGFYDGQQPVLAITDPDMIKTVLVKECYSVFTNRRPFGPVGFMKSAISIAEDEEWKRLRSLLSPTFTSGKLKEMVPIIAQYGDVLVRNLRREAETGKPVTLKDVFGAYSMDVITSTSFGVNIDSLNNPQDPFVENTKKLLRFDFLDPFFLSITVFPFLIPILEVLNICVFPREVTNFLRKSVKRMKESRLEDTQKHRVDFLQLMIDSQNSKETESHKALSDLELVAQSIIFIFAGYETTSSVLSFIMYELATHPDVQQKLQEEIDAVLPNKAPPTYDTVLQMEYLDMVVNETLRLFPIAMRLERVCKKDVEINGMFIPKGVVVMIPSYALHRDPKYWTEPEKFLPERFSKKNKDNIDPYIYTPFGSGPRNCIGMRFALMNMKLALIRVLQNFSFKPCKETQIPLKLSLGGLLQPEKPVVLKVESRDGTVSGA
# Sequence of 5-hydroxytryptamine receptor 7 (P34969 whole entry): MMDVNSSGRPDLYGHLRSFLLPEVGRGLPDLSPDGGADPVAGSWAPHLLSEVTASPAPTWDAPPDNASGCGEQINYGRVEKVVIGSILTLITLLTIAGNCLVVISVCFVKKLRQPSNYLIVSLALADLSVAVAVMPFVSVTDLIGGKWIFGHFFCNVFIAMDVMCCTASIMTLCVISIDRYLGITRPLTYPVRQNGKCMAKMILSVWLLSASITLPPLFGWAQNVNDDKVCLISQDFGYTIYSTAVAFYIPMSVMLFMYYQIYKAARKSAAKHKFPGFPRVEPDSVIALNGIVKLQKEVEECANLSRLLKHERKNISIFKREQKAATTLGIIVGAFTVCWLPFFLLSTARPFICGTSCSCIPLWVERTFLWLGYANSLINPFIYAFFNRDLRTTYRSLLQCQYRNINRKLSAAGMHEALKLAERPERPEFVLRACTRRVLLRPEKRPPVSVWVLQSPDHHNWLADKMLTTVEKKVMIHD
# T1 sequence (P50406 whole entry): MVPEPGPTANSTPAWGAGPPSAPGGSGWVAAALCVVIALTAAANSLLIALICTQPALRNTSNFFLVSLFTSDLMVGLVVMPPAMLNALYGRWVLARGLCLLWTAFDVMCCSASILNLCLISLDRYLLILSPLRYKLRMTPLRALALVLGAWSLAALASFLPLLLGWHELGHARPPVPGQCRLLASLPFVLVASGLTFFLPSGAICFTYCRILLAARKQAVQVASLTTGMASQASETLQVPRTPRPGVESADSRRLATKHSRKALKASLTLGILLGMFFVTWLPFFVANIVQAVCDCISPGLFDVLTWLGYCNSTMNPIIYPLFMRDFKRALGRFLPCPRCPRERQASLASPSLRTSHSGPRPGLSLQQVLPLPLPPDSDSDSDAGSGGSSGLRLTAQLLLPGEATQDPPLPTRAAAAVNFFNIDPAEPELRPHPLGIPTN
# T2 sequence (P28223 whole entry): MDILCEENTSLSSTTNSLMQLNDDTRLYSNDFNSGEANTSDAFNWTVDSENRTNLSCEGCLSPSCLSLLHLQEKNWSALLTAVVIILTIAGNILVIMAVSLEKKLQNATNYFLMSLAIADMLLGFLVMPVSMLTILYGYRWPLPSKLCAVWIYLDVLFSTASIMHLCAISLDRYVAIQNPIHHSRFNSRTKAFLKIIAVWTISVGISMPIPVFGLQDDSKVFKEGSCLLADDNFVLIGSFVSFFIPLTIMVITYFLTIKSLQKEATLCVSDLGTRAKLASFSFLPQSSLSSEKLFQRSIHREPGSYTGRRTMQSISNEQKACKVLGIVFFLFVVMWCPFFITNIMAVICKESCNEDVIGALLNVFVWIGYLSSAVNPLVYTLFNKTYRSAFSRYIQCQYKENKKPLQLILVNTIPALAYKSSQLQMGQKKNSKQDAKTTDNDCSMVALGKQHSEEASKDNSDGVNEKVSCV
# Sequence of CYP2C9 (P11712 whole entry): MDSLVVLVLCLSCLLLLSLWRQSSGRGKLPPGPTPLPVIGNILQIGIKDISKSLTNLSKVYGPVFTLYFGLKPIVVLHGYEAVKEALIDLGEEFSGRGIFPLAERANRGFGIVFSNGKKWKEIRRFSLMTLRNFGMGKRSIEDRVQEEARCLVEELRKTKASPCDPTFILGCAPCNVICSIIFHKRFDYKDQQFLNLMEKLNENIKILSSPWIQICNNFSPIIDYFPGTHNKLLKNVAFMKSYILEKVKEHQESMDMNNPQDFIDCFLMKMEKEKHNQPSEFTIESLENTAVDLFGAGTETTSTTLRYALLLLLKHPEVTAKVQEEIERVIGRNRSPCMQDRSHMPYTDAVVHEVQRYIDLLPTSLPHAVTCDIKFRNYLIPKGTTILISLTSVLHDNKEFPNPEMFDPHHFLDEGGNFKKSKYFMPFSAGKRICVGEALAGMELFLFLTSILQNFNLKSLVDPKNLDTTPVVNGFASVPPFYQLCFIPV
# Sequence of P-glycoprotein (ABCB1) (P08183 whole entry): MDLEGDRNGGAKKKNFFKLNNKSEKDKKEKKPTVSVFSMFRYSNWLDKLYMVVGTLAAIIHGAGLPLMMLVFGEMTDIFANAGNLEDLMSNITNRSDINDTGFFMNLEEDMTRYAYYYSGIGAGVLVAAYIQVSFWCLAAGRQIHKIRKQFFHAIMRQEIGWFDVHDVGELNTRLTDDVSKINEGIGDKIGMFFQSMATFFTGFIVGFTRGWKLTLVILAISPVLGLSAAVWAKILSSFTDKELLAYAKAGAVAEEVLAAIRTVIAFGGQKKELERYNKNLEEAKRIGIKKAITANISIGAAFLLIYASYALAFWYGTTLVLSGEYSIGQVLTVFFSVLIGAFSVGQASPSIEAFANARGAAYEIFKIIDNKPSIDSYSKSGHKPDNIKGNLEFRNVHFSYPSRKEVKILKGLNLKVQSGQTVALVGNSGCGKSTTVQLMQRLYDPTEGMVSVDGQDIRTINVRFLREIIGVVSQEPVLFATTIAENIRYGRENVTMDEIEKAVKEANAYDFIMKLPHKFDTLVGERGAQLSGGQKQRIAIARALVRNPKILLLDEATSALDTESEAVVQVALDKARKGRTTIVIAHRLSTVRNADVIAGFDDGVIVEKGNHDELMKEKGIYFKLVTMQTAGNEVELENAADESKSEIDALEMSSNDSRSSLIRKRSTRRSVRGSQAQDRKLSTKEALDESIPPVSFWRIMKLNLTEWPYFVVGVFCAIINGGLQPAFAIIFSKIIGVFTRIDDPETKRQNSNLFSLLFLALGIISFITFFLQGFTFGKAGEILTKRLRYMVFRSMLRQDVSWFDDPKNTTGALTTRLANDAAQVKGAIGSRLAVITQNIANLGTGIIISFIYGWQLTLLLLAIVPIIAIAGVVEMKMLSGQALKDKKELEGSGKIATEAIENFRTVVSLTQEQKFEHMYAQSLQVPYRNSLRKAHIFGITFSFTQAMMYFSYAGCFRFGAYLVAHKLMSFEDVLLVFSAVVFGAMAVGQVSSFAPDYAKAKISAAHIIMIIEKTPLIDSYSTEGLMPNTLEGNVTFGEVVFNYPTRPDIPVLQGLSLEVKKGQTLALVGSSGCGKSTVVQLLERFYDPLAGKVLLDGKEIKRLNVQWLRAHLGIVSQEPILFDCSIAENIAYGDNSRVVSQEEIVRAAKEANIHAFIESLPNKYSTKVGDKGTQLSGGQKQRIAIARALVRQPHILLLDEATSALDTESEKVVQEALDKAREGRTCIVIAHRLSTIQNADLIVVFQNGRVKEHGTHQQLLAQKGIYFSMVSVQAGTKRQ
# Sequence of CYP2D6 (P10635 whole entry): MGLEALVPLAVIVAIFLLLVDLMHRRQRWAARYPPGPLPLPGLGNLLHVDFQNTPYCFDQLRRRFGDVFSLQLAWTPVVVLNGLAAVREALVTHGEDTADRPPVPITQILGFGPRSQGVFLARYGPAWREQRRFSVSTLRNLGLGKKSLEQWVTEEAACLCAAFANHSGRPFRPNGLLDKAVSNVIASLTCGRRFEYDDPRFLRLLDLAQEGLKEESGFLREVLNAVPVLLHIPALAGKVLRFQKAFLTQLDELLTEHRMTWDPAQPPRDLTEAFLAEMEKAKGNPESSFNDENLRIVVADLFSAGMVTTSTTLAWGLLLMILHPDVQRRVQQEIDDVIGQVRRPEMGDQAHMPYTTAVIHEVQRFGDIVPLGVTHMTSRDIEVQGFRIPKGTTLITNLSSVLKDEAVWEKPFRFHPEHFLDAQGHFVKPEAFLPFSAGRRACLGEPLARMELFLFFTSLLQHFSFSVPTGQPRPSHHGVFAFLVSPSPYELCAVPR
# Sequence of Cytochrome P450 3A4 (P08684 whole entry): as the sequence (P08684 whole entry, canonical isoform) above
# Sequence of 5-hydroxytryptamine receptor 5A (P47898 whole entry): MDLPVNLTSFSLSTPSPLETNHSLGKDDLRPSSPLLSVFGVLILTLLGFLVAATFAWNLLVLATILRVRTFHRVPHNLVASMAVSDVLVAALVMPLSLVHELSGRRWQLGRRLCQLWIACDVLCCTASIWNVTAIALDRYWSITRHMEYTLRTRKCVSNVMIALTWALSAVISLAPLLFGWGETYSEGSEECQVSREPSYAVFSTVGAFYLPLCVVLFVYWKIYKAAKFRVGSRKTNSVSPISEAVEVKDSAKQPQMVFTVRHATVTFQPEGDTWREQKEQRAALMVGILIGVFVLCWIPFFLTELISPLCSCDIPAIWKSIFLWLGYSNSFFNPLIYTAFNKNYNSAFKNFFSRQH
activity at 10 µM (CYP3A4) [%],activity at 10 µM (CYP2D6) [%],metabolised at 2 h [9] [%],activity at 25 µM (CYP2C9) [%],"activity at 40 min, 100 µM (P-glycoprotein (ABCB1)) [%]",Compound,Ki (D(2) dopamine receptor) [µM],Ki [4] [µM],Ki [5] [µM],Activity [6],Ki [12] [µM],Ki [13] [µM],further results
–,–,–,–,–,c1ccc(-c2ccccc2N2CCNCC2)cc1,–,–,–,–,–,–,Ki [1]: 0.596 µM; Ki [2]: 1.19 µM; Ki [3]: 0.076 µM
–,–,–,–,–,CCn1cncc1-c1c[nH]c2ccc(I)cc12,4.85,1.67,> 10,–,–,–,–
29.4,55,9,37.2,60,Cn1cncc1-c1c[nH]c2ccc(C(N)=O)cc12,5.56,6.91,> 10,12.3,0.22,0.006,"Ratio Ki (Homo sapiens): 37; Drug metabolism ([7]; microsomes, 2 h): Metabolite_Notdetected; Drug metabolism [8]: Metabolite_Notdetected; IC50 (Cytochrome P450 3A4): 3.53 µM; IC50 (Cytochrome P450 2D6): 27.6 µM"
–,–,–,–,–,N#CC(C#N)=NNc1cccc(Cl)c1 [CARBONYL CYANIDE M-CHLOROPHENYLHYDRAZONE],–,–,–,–,–,–,Activity (HEK293): 40%
–,–,–,–,–,CCn1cncc1-c1c[nH]c2ccc(S(N)(=O)=O)cc12,> 10,7.27,> 10,–,> 10,6.42,–
–,–,–,–,–,N#Cc1ccc(CNC(=O)CCCCCN2CCN(c3ccccc3-c3ccccc3)CC2)cc1,–,–,–,–,–,–,Ki [2]: 0.626 µM; Ki [3]: 0.178 µM
–,–,–,–,–,Cc1nn(C)c(C)c1-c1cccc(CCN(C)C)c1,–,–,–,–,–,–,Ki [14]: > 1 µM; Ki [15]: > 1 µM; Ki [16]: 0.7 µM
–,–,–,–,–,CCn1cncc1-c1c[nH]c2ccc(C(=O)OC)cc12,> 10,6.06,> 10,–,> 10,0.161,–
2.9,43.4,14,104,19.3,CCn1cncc1-c1c[nH]c2ccc(C(N)=O)cc12,> 10,> 10,> 10,5.6,–,–,"Ratio Ki (Homo sapiens): 25; Activity (Mus musculus [17]): Active; Activity [18]: Non-Toxic; metabolised at 2 h [7]: 7%; Drug metabolism [8]: Metabolite_Notdetected; IC50 (Cytochrome P450 3A4): 0.31 µM; IC50 (Cytochrome P450 2D6): 7.47 µM; Retention_time [19]: 1.6 min; Papp [10]: 2.78 ×10⁻⁶ cm/s; viability at 3 h, 100 µM [20]: 102%; Activity (Mus musculus [21]): Active"

Compound,activity at 10 µM (CYP3A4) [%],activity at 10 µM (CYP2D6) [%],metabolised at 2 h [9] [%],activity at 25 µM (CYP2C9) [%],"activity at 40 min, 100 µM (P-glycoprotein (ABCB1)) [%]",Ki (D(2) dopamine receptor) [µM],Ki [4] [µM],Ki [5] [µM],Activity [6],Ki [12] [µM],Ki [13] [µM],further results
NCCc1c[nH]c2ccc(C(N)=O)cc12,95.7,108,2,78.7,26.3,–,–,–,4,–,–,"metabolised at 2 h [7]: 20%; metabolised at 2 h ([8]; liver microsomes, read-out: Drug metabolism): 26%; Papp [10]: 3.54 ×10⁻⁶ cm/s; Retention_time [11]: 1.62 min"
